# Screens as filed in PubChem BioAssay.
# KCNK9 inh: inhibitors of human KCNK9 two-pore domain potassium channel | Q9NPC2 | HEK293 KCNK9, FluxOR thallium flux fluorescence; active compounds read low | B-score at 10 µM | 1.2% of 310,000 active | AID 488922;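 active = ratio B-score over 3 SD below the library mean, with starting fluorescence within 5 SD of its mean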;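 note: negative B-score means less thallium flux so channel inhibition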
# hERG rescue: hERG (human) protection from proarrhythmic block. 0.51% of 310,000 active. Q12809. CHO-hERG, FluxOR thallium flux, dofetilide IC70 present. activation (rescue from dofetilide block), less the hit threshold, % at 10 µM;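 active = activation above the mean of controls blocked by dofetilide plus 5 SD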;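 note: thallium influx through hERG after potassium depolarization seen as dye fluorescence rise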
# KCNQ1 inh: human KCNQ1 channel inhibition | CHO-K1 KCNQ1, FluxOR thallium flux fluorescence; active compounds read high | B-score at 10 µM | P51787 | 1.3% of 310,000 active;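 active = compounds whose thallium flux B-score, printed positive for inhibition, exceeds three library SD while starting fluorescence stays within three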;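 note: channel opened by potassium depolarization with thallium stimulus after 20 min compound exposure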
# Kir21 block: Kir2.1 (mouse) channel inhibition; P35561; HEK293-Kir2.1, FluxOR thallium flux fluorescence; active compounds read low; B-score at 10 µM; 0.85% of 310,000 active; AID 1672;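 active = fluorescence ratio B-score at or below minus 3 SD of library scores, with starting-brightness B-score within 2 SD, cut at about -4.2 in these data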;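 note: channel flux triggered by added potassium and thallium sulfate stimulus; B-score of peak minus minimum fluorescence over baseline after thallium stimulus; more negative B-score means stronger Kir2.1 block with less thallium influx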
# KCNQ1 act: human KCNQ1 channel potentiation or activation; B-score at 10 µM; P51787; 0.35% of 310,000 active; CHO-K1 KCNQ1, thallium flux FluxOR fluorescence; active compounds read high;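 active = fluorescence ratio B-score, a plate-corrected score, at least three library SD, with initial intensity B-score within 5 SD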
#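 Assay system: CHO-K1 cells stably expressing KCNQ1; Medium: assay buffer with matched DMSO; Also added: K+/Tl+ depolarizing stimulus; Dosing: single dose; Timing: dye 90 min, compound 20 min, room temperature; Measured by: kinetic FluxOR thallium fluorescence, 10-s 1-Hz baseline, 110-s post-stimulus read; Read-out: peak-minus-minimum fluorescence over initial fluorescence, negative-control normalized, B-scored.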
# KCNK3 inh: human KCNK3 channel inhibition, primary screen; O14649; CHO-KCNK3 thallium flux, FluxOR fluorescence; active compounds read low; B-score at 10 µM; 0.84% of 340,000 active; AID 602410;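 active = B-score under library mean minus 4 SD, starting fluorescence ratio at most library mean plus 5 SD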;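 note: more negative B-score means stronger inhibition of thallium flux through KCNK3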
# KCNK9 inh conf: human KCNK9 inhibitor confirmation; inhibition, % at 10 µM; shares compounds with KCNK9 inh; HEK293 KCNK9 cells, FluxOR thallium flux fluorescence; 43% of 4,900 active;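 active = thallium signal inhibited by more than 5 SD of the compound-free buffer control wells, on both duplicate plates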;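 note: 0% = assay buffer control wells without compound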
# Kir21 sel: tests whether KCNK9 modulators also affect mouse Kir2.1 | shares compounds with KCNK9 inh | Kir2.1 cells, FluxOR thallium flux fluorescence | inhibition, % at 10 µM | 4% of 4,900 active;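 active = thallium signal drop more than 5 SD beyond the mean of the no-compound control wells, seen in both duplicate plates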;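 note: signal is fluorescence rise after thallium addition divided by baseline fluorescence; plate controls were assay buffer only for no effect and full block by chlorpromazine control for full effect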
# HEK293 Tl ctr: non-induced cell nonspecific activity of KCNK9 modulators | shares compounds with KCNK9 inh | non-induced KCNK9-HEK293, FluxOR thallium flux | inhibition, % at 10 µM | 40% of 4,900 active;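 active = thallium signal drop beyond 5 SD of the untreated control mean, on both duplicate plates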;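 note: plate controls were buffer only IC0 wells for no effect and SID17386958 at its maximal inhibitory level for full effect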
# KCNK3 inh conf: confirmation of human KCNK3 two-pore domain potassium channel inhibitors | shares compounds with KCNK3 inh | CHO-KCNK3 thallium flux, FluxOR fluorescence; 0% buffer, 100% carvedilol maximal block | ratio percent of control, % at 10 µM | 99% of 2,400 active;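 active = ratio percent of control, averaged over triplicates, above buffer control mean plus 5 SD, cut at about 64% in these data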;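 note: ratio is the fluorescence rise from min to max over baseline after thallium stimulus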
# KCNK3 uninduced: KCNK3 inhibitor counter-screen hit in non-induced cells; 40% of 2,400 active; shares compounds with KCNK3 inh; AID 651747; thallium flux ratio (lower = more inhibition) at 10 µM; non-induced KCNK3 parental cells, FluxOR thallium flux; active compounds read low;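 active = thallium flux ratio, averaged over three wells, more than 5 SD below the buffer control mean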;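 note: host cells are CHO cells without KCNK3 induction; ratio is peak minus trough fluorescence over baseline then normalized to buffer controls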
# The depositor's hits bear a star; i = inactive; . = no result given. Rows were chosen to be rich in hits. Some 3.7% of all compounds tested hit in one or more screens of this group.
SMILES,KCNK9 inh,hERG rescue,KCNQ1 inh,Kir21 block,KCNQ1 act,KCNK3 inh,KCNK9 inh conf,Kir21 sel,HEK293 Tl ctr,others
NC(N)=N/N=C/c1cn(-c2ccccc2)nc1-c1cccs1,-9.22*,-30.4,9*,-9.28*,i,-12.5*,53.5%*,50.5%*,i,KCNK3 inh conf=101.0*;KCNK3 uninduced=i
CCOc1c(Cl)cc(CNCCc2c[nH]c3ccccc23)cc1OC,i,-21.3,i,-1.67,i,i,.,.,.,
O=C(CN1CC=C(c2ccccc2)CC1)Nc1cc(Cl)ccc1Cl,i,-13.4,i,-0.13,i,i,i,i,i,
CC(C)n1c(=O)c(C=Nc2ccc(F)cc2)c(O)n(Cc2ccco2)c1=O,i,-5.5,i,0.49,i,i,i,i,i,
Cc1ccc(CN2CCCN(Cc3ccccc3C)S2(=O)=O)cc1,-6.82*,3.7,i,-1.85,i,-10.3*,.,.,.,KCNK3 inh conf=121.3*;KCNK3 uninduced=i
COc1ccc(C2SCC(=O)Nc3c2c(C)nn3-c2ccccc2)cc1 (stereo not given),i,-5.7,i,0.62,i,i,.,.,.,
O=c1c2ccccc2nc(-c2ccccc2Cl)n1-c1cccc(O)c1,i,-2.1,i,0.54,i,i,.,.,.,
Clc1cnc(Oc2ccc(Oc3ncc(Cl)cc3Cl)cc2)c(Cl)c1,i,-6.3,i,0.73,i,i,i,i,i,
COc1ccc(N=Cc2c(O)n(Cc3ccccc3)c(=S)[nH]c2=O)c(OC)c1,i,-14.8,6*,0.5,i,-8.73*,.,.,.,KCNK3 inh conf=151.3*;KCNK3 uninduced=i
Cc1ccccc1NC(=O)c1cc(-c2ccccc2)n(CCCN2CCOCC2)c1C,i,-8.0,i,1.53,i,i,.,.,.,
CCCCCCn1c(=O)c(C(=O)Nc2c(C)n(C)n(-c3ccccc3)c2=O)c(O)c2ccccc21,i,-18.2,i,-0.01,i,i,i,i,i,
Clc1cccc(CNCCc2ccc3c(c2)OCO3)c1,i,-7.6,i,0.85,i,i,.,.,.,
Cc1cccc(CN2CCCC(C(=O)c3cccc(OC(C)C)c3)C2)n1 (stereo not given),i,-8.2,i,-0.61,i,i,i,i,i,
CC(C)(O)[C@@H]1[C@H]2OC(=O)[C@@H]1[C@]1(O)C[C@H]3O[C@]34C(=O)O[C@H]2[C@]14C (tested in a mixture with another compound),i,-4.0,i,0.02,i,.,.,.,.,
CN(C)c1ccc(/C=C/C=C/c2sc3ccccc3[n+]2C)cc1,i,-18.2,i,0.58,i,i,.,.,.,
COC(=O)Cn1cc(C(=O)c2ccccc2F)c2ccccc21,i,-7.5,i,0.4,i,i,.,.,.,
Oc1ccccc1/C=N/NP(=S)(c1ccccc1)c1ccccc1,-13.3*,-14.2,12*,3.04,i,-14.7*,42.5%*,i,35.0%*,KCNK3 inh conf=109.0*;KCNK3 uninduced=0.15*
O=C(CN1C(=O)CN=C(c2ccccc2Cl)c2cc(Cl)ccc21)NCc1ccco1,i,-2.2,i,-0.75,i,i,.,.,.,
COC(=O)C1=C(c2ccc(F)cc2OCc2ccccc2)C[C@@H]2CC[C@H]1N2C(=O)NCc1cccc(C(F)(F)F)c1,.,.,.,.,.,i,.,.,.,
Cc1cc(Cl)ccc1C(=O)C1CCCN(Cc2ccon2)C1 (stereo not given),i,-19.2,i,-2.33,i,i,.,.,.,
Cc1ccc(-n2nc(C)c3c2NC(=O)CSC3c2ccc3c(c2)OCO3)cc1 (stereo not given),-13.2*,-11.1,i,-0.03,i,i,36.5%*,i,31.0%*,
O=c1[nH]c(=O)n(Cc2ccccc2)c(O)c1/C=N/NCCO,i,-7.3,i,1.66,i,i,.,.,.,
CSc1ccc(C(=O)C2CCCN(Cc3cnc(SC)nc3)C2)cc1 (stereo not given),i,-9.6,i,0.53,i,i,i,i,i,
COC(=O)c1ccc(CN2CCSC2=N)cc1,i,-6.2,i,0,i,i,.,.,.,
COc1ccccc1N1CCN(C2CCCN(C(=O)COc3ccccc3Cl)C2)CC1 (stereo not given),i,-9.4,i,1.08,i,i,i,i,i,
SMILES,KCNK9 inh,hERG rescue,KCNQ1 inh,Kir21 block,KCNQ1 act,KCNK3 inh,KCNK9 inh conf,Kir21 sel,HEK293 Tl ctr,others
Cc1ccsc1C(=O)C1CCCN(Cc2cc3ccccc3o2)C1 (stereo not given),i,-12.4,i,-1.01,i,i,i,i,i,
COc1cccc(C(=O)C2CCCN(Cc3ccc4nsnc4c3)C2)c1 (stereo not given),i,-9.1,i,-2.86,i,i,i,i,i,
COc1cccc(C(=O)C2CCCN(Cc3cccc(C)n3)C2)c1 (stereo not given),i,-5.9,i,-1.36,i,i,.,.,.,
CCN(CC)S(=O)(=O)c1cccc(N=Nc2c(O)n(CC)c(=S)n(CC)c2=O)c1,-6.76*,-20.4,i,-0.24,i,-11.5*,.,.,.,KCNK3 inh conf=117.3*;KCNK3 uninduced=i
Cc1ccsc1C(=O)C1CCCN(Cc2cccc(-n3cccn3)c2)C1 (stereo not given),i,-13.7,i,-0.33,i,i,i,i,i,
Cc1cccc(NC(=O)[C@@H](NC(=O)N2C[C@H]3C[C@@H](C2)c2cccc(=O)n2C3)C(C)C)c1,i,-2.7,i,0.03,i,i,.,.,.,
Cc1cccc(C2=NCC(=O)N(CC(=O)NCc3ccco3)c3sc4c(c32)CCCC4)c1,-11*,-6.7,i,-1.98,i,i,41.0%*,i,30.5%*,
CCC1(C2=NCCN2)Cc2ccccc2O1 (stereo not given),.,.,.,.,.,i,.,.,.,
Cc1ccccc1N1CCN(C2CCCN(C(=O)Cc3c(C)noc3C)C2)CC1 (stereo not given),i,-6.2,i,-1.2,i,i,.,.,.,
